# Calls of active or inactive are those of the source. The rule behind the calls is not given here.
# Experiments:
# Mus musculus [1] = assay: Anxiolytic activity in Swiss Webster mouse assessed as increase in time spent in light compartment at 10 mg/kg, ip administered as single dose 15 mins prior to testing by light-dark box test; type: functional, organism-based; design: dose 10 mg/kg
# Summary of the method: (§1)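 Light–dark box test in mice. Drugs were given ip 15 min pretest in a 2% ethanol, 10% Tween 80 and water suspension (MTEP in saline). Read-outs were the proportion of time in the light compartment and the number of light–dark transitions. n = 10–12 per dose, means ± SEM. One-way ANOVA with Bonferroni test against the within-group vehicle cohort.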
# Mus musculus [2] = assay: Anxiolytic activity in Swiss Webster mouse assessed as increase in time spent in the centre region at 10 mg/kg, ip administered as single dose 15 mins prior to testing by open-field test; type: functional, organism-based; design: dose 10 mg/kg
# Summary of the method: (§2)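 Open-field test in mice. Drugs were suspended in 2% ethanol/10% Tween 80/water (MTEP in saline) and given ip 15 min before testing. Locomotor activity and time in the center region were recorded. n = 10–12 per dose, means ± SEM. Each dose was compared with its within-group vehicle cohort by one-way ANOVA with Bonferroni post hoc test.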
# Mus musculus [3] = assay: Anxiolytic activity in Swiss Webster mouse assessed as increase in number of compartment transitions at 10 mg/kg, ip administered as single dose 15 mins prior to testing by light-dark box test; type: functional, organism-based; design: dose 10 mg/kg; summary of the method: as §1
# Mus musculus [4] = assay: Anxiolytic activity in ip dosed Swiss Webster mouse assessed as increase in locomotor activity administered as single dose 15 mins prior to testing by open-field test; type: functional, organism-based; summary of the method: as §2
# [5] = molecular target: Metabotropic glutamate receptor 5 (Rattus norvegicus) (UniProt P31424); assay: Inverse agonist activity at rat mGluR5 expressed in HEK293A cells coexpressing Gqalpha assessed as inhibition of quisqualic-induced D-myo-inositol 1 production by ELISA; type: functional, cell-based; settings: HEK293-A
# Chain of Metabotropic glutamate receptor 5 (Rattus norvegicus) (P31424 21-1203 limits assumed): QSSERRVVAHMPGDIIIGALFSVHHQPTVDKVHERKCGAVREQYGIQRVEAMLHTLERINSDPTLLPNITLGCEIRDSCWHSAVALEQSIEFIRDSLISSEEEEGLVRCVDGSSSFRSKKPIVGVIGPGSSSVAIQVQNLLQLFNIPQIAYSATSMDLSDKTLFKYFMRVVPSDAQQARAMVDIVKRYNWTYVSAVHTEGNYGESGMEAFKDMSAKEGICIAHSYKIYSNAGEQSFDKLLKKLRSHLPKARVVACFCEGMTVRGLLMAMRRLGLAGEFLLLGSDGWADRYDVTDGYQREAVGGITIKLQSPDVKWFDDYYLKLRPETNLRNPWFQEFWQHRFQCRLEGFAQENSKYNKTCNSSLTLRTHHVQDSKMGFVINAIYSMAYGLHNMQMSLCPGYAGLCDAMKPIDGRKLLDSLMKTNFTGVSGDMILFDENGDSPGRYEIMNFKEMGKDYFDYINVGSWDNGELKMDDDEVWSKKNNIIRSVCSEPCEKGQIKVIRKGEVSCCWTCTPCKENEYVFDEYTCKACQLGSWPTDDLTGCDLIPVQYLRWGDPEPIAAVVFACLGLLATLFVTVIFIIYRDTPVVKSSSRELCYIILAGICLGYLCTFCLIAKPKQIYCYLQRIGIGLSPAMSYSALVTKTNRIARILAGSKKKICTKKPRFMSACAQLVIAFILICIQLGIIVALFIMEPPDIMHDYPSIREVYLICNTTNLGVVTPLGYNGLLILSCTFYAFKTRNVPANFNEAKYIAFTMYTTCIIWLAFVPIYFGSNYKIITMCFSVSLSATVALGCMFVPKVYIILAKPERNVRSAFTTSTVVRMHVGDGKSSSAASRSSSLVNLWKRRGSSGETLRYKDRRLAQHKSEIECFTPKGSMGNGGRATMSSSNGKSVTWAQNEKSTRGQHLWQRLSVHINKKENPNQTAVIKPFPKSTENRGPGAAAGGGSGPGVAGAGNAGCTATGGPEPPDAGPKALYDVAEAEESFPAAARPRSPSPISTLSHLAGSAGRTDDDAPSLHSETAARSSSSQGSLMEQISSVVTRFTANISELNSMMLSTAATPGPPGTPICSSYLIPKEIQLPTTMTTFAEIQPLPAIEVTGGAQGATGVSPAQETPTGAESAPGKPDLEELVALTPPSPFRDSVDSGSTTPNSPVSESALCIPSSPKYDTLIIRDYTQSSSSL
# Summary of the method: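 IP₃ production was gauged indirectly by IP-One ELISA for IP₁ accumulation. Dose–response curves were run without agonist and in the presence of 1 μM quisqualic acid.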
# Mus musculus [6] = assay: Anxiolytic activity in ip dosed Swiss Webster mouse assessed as increase in number of compartment transitions administered as single dose 15 mins prior to testing by light-dark box test; type: functional, organism-based; summary of the method: as §1
# Mus musculus [7] = assay: Anxiolytic activity in ip dosed Swiss Webster mouse assessed as increase in time spent in light compartment administered as single dose 15 mins prior to testing by light-dark box test; type: functional, organism-based; summary of the method: as §1
# Mus musculus [8] = assay: Anxiolytic activity in Swiss Webster mouse assessed as increase in locomotor activity at 10 mg/kg, ip administered as single dose 15 mins prior to testing by open-field test; type: functional, organism-based; design: dose 10 mg/kg; summary of the method: as §2
# Mus musculus [9] = assay: Anxiolytic activity in ip dosed Swiss Webster mouse assessed as increase in time spent in the centre region administered as single dose 15 mins prior to testing by open-field test; type: functional, organism-based; summary of the method: as §2
# [10] = molecular target: T1, Metabotropic glutamate receptor 5 (Rattus norvegicus, UniProt P31424); assay: Displacement of [3H]MPEP from mGluR5 in Sprague-Dawley rat brain membrane after 60 mins by liquid scintillation counting; type: cell membranes
# T1 sequence (P31424 whole entry): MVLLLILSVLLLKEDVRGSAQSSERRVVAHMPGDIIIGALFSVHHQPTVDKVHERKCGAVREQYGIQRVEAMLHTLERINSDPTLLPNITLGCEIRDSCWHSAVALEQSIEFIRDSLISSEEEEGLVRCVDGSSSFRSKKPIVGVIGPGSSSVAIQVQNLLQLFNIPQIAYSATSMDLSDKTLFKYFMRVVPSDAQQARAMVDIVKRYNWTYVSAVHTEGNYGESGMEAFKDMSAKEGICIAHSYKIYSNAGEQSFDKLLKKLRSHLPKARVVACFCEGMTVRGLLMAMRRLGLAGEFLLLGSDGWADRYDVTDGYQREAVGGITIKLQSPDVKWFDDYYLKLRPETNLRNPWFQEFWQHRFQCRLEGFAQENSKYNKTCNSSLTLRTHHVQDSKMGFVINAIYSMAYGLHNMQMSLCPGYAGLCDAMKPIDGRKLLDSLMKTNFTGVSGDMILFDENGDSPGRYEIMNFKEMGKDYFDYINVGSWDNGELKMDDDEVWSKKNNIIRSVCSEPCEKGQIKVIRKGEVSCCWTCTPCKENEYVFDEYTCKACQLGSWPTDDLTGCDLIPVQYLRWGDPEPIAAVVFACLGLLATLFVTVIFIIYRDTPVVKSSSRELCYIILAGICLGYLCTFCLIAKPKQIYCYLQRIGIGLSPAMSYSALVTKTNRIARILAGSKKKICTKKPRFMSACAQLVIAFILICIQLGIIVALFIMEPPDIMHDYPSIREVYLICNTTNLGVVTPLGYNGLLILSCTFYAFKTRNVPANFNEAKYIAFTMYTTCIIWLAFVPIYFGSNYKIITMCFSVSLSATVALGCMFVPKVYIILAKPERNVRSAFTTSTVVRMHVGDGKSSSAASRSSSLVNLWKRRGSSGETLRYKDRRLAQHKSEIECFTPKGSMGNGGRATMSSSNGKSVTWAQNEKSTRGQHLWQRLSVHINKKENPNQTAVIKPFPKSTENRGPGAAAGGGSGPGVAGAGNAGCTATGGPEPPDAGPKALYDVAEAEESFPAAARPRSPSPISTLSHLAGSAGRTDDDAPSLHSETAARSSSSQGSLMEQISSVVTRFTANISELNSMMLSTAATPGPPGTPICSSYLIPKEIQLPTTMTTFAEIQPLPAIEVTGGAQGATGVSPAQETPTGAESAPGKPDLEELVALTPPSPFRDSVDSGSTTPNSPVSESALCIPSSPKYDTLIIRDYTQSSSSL
# Mus musculus [11] = assay: Anxiolytic activity in Swiss Webster mouse assessed as increase in time spent in light compartment at 3 mg/kg, ip administered as single dose 15 mins prior to testing by light-dark box test; type: functional, organism-based; design: dose 3 mg/kg; summary of the method: as §1
# Mus musculus [12] = assay: Anxiolytic activity in Swiss Webster mouse assessed as increase in time spent in the centre region at 0.3 mg/kg, ip administered as single dose 15 mins prior to testing by open-field test; type: functional, organism-based; design: dose 0.3 mg/kg; summary of the method: as §2
# Mus musculus [13] = assay: Anxiolytic activity in Swiss Webster mouse assessed as increase in number of compartment transitions at 0.3 mg/kg, ip administered as single dose 15 mins prior to testing by light-dark box test; type: functional, organism-based; design: dose 0.3 mg/kg; summary of the method: as §1
# Mus musculus [14] = assay: Anxiolytic activity in Swiss Webster mouse assessed as increase in locomotor activity at 0.3 mg/kg, ip administered as single dose 15 mins prior to testing by open-field test; type: functional, organism-based; design: dose 0.3 mg/kg; summary of the method: as §2
# Mus musculus [15] = assay: Anxiolytic activity in Swiss Webster mouse assessed as increase in locomotor activity at 3 mg/kg, ip administered as single dose 15 mins prior to testing by open-field test; type: functional, organism-based; design: dose 3 mg/kg; summary of the method: as §2
# Mus musculus [16] = assay: Anxiolytic activity in Swiss Webster mouse assessed as increase in number of compartment transitions at 3 mg/kg, ip administered as single dose 15 mins prior to testing by light-dark box test; type: functional, organism-based; design: dose 3 mg/kg; summary of the method: as §1
# [17] = molecular target: T1, Metabotropic glutamate receptor 5; assay: Inverse agonist activity at rat mGluR5 expressed in HEK293A cells coexpressing Gqalpha assessed as inhibition of basal D-myo-inositol 1 production by ELISA
# Mus musculus [18] = assay: Anxiolytic activity in Swiss Webster mouse assessed as increase in time spent in the centre region at 3 mg/kg, ip administered as single dose 15 mins prior to testing by open-field test; type: functional, organism-based; design: dose 3 mg/kg; summary of the method: as §2
# Mus musculus [19] = assay: Anxiolytic activity in Swiss Webster mouse assessed as increase in time spent in light compartment at 0.3 mg/kg, ip administered as single dose 15 mins prior to testing by light-dark box test; type: functional, organism-based; design: dose 0.3 mg/kg; summary of the method: as §1
# [20] = molecular target: Metabotropic glutamate receptor 5 (Rattus norvegicus) (UniProt P31424); assay: Ratio of MPEP Ki to compound Ki for mGluR5 in Sprague-Dawley rat brain membrane; type: cell membranes
# Mus musculus [21] = assay: Anxiolytic activity in Swiss Webster mouse assessed as increase in time spent in light compartment at 0.1 to 0.3 mg/kg, ip administered as single dose 15 mins prior to testing by light-dark box test; type: functional, organism-based; summary of the method: as §1
# Mus musculus [22] = assay: Anxiolytic activity in Swiss Webster mouse assessed as increase in time spent in the centre region at 0.1 to 0.3 mg/kg, ip administered as single dose 15 mins prior to testing by open-field test; type: functional, organism-based; summary of the method: as §2
# Mus musculus [23] = assay: Anxiolytic activity in Swiss Webster mouse assessed as increase in number of compartment transitions at 0.1 to 0.3 mg/kg, ip administered as single dose 15 mins prior to testing by light-dark box test; type: functional, organism-based; summary of the method: as §1
# Mus musculus [24] = assay: Anxiolytic activity in Swiss Webster mouse assessed as increase in locomotor activity at 0.1 to 0.3 mg/kg, ip administered as single dose 15 mins prior to testing by open-field test; type: functional, organism-based; summary of the method: as §2
# Mus musculus [25] = assay: Anxiolytic activity in Swiss Webster mouse assessed as increase in time spent in light compartment at 30 mg/kg, ip administered as single dose 15 mins prior to testing by light-dark box test; type: functional, organism-based; design: dose 30 mg/kg; summary of the method: as §1
# Mus musculus [26] = assay: Anxiolytic activity in Swiss Webster mouse assessed as increase in locomotor activity at 3 to 30 mg/kg, ip administered as single dose 15 mins prior to testing by open-field test; type: functional, organism-based; summary of the method: as §2
# Mus musculus [27] = assay: Anxiolytic activity in Swiss Webster mouse assessed as increase in time spent in the centre region at 30 mg/kg, ip administered as single dose 15 mins prior to testing by open-field test; type: functional, organism-based; design: dose 30 mg/kg; summary of the method: as §2
# Mus musculus [28] = assay: Anxiolytic activity in Swiss Webster mouse assessed as increase in time spent in light compartment at 3 to 30 mg/kg, ip administered as single dose 15 mins prior to testing by light-dark box test; type: functional, organism-based; summary of the method: as §1
# Mus musculus [29] = assay: Anxiolytic activity in Swiss Webster mouse assessed as increase in locomotor activity at 30 mg/kg, ip administered as single dose 15 mins prior to testing by open-field test; type: functional, organism-based; design: dose 30 mg/kg; summary of the method: as §2
# Mus musculus [30] = assay: Anxiolytic activity in Swiss Webster mouse assessed as increase in number of compartment transitions at 30 mg/kg, ip administered as single dose 15 mins prior to testing by light-dark box test; type: functional, organism-based; design: dose 30 mg/kg; summary of the method: as §1
# Mus musculus [31] = assay: Anxiolytic activity in Swiss Webster mouse assessed as increase in number of compartment transitions at 3 to 30 mg/kg, ip administered as single dose 15 mins prior to testing by light-dark box test; type: functional, organism-based; summary of the method: as §1
# Mus musculus [32] = assay: Anxiolytic activity in Swiss Webster mouse assessed as increase in time spent in the centre region at 3 to 30 mg/kg, ip administered as single dose 15 mins prior to testing by open-field test; type: functional, organism-based; summary of the method: as §2
structure (smiles),measurement,setting,value
Cc1nc(C#Cc2cccnc2)cs1,Activity,Mus musculus [1],Active
same,Activity,Mus musculus [2],Active
same,Activity,Mus musculus [3],Active
same,Activity,Mus musculus [4],Dose-dependent effect
same,inhibition,[5],Dose-dependent effect
same,Activity,Mus musculus [6],Dose-dependent effect
same,Activity,Mus musculus [7],Dose-dependent effect
same,Activity,Mus musculus [8],Active
same,Activity,Mus musculus [9],Dose-dependent effect
N#Cc1cccc(C#Cc2cc(F)cc(C(N)=O)c2)n1,Ki,[10],> 10000 nM
Cc1cccc(C#Cc2cc(F)cc(C#N)c2)n1,Activity,Mus musculus [11],inactive
same,Activity,Mus musculus [12],Active
same,Activity,Mus musculus [13],Active
same,Activity,Mus musculus [14],Active
same,Activity,Mus musculus [4],Dose-dependent effect
same,inhibition,[5],Dose-dependent effect
same,Activity,Mus musculus [15],Active
same,Activity,Mus musculus [6],Dose-dependent effect
same,Activity,Mus musculus [7],Dose-dependent effect
same,Activity,Mus musculus [16],inactive
same,Activity,Mus musculus [9],Dose-dependent effect
same,IC50,[17],2.4 nM
same,Activity,Mus musculus [18],inactive
same,Ki,[10],0.67 nM
same,Activity,Mus musculus [19],Active
same,Ratio Ki,[20],24
N#Cc1cccc(C#Cc2cccc(F)n2)c1,IC50,[17],210 nM
same,Ki,[10],150 nM
COc1cccc(C#Cc2cccc(C#N)c2)n1,IC50,[17],300 nM
same,Ki,[10],200 nM
CCc1cccc(C#Cc2cccc(C#N)c2)n1,IC50,[17],80 nM
same,Ki,[10],3.4 nM
COc1cccc(C#Cc2cc(F)cc(C#N)c2)n1,IC50,[17],400 nM
same,Ki,[10],40 nM
COc1cccc(C#Cc2cncc(C#N)c2)n1,IC50,[17],200 nM
same,Ki,[10],55 nM
N#Cc1cncc(C#Cc2cccc(C#N)n2)c1,IC50,[17],500 nM
same,Ki,[10],52 nM
CC(=O)c1cccc(C#Cc2cccc(C#N)c2)n1,IC50,[17],300 nM
same,Ki,[10],114 nM
N#Cc1cc(F)cc(C#Cc2cccc(F)n2)c1,IC50,[17],80 nM
same,Ki,[10],41 nM
COc1cc(C#N)cc(C#Cc2cccc(C)n2)c1,IC50,[17],3.4 nM
same,Ki,[10],1.29 nM
N#Cc1cncc(C#Cc2cccc(CO)n2)c1,Ki,[10],> 10000 nM
Cc1cccc(C#Cc2cccc(C#N)c2)n1,IC50,[17],13 nM
same,Ki,[10],1.04 nM
N#Cc1cccc(C#Cc2cccc(C#N)n2)c1,IC50,[17],20 nM
same,Ki,[10],8.2 nM
N#Cc1cccc(C#Cc2cccc(C(N)=O)c2)n1,Ki,[10],> 10000 nM
CC(=O)c1cccc(C#Cc2cc(F)cc(C#N)c2)n1,IC50,[17],240 nM
same,Ki,[10],64 nM
N#Cc1cc(F)cc(C#Cc2cccc(CO)n2)c1,IC50,[17],50 nM
same,Ki,[10],7.5 nM
N#Cc1cccc(C#Cc2cccc(CO)n2)c1,IC50,[17],30 nM
same,Ki,[10],37 nM
N#Cc1cc(F)cc(C#Cc2cccc(C#N)n2)c1,Activity,Mus musculus [11],inactive
same,Activity,Mus musculus [4],Dose-dependent effect
same,Activity,Mus musculus [21],Active
same,inhibition,[5],Dose-dependent effect
same,Activity,Mus musculus [15],inactive
same,Activity,Mus musculus [22],Active
same,Activity,Mus musculus [6],Dose-dependent effect
same,Activity,Mus musculus [7],Dose-dependent effect
same,Activity,Mus musculus [16],inactive
same,Activity,Mus musculus [9],Dose-dependent effect
same,Activity,Mus musculus [23],Active
same,IC50,[17],9 nM
same,Activity,Mus musculus [18],inactive
same,Ki,[10],2.7 nM
same,Activity,Mus musculus [24],Active
same,Ratio Ki,[20],6
Cc1cccc(C#Cc2ccccc2)n1,Activity,Mus musculus [4],Dose-dependent effect
same,Activity,Mus musculus [25],inactive
same,Activity,Mus musculus [26],Active
same,Activity,Mus musculus [27],inactive
same,Activity,Mus musculus [28],Active
same,inhibition,[5],Dose-dependent effect
same,Activity,Mus musculus [6],Dose-dependent effect
same,Activity,Mus musculus [7],Dose-dependent effect
same,Activity,Mus musculus [29],Active
same,Activity,Mus musculus [30],inactive
same,Activity,Mus musculus [31],Active
same,Activity,Mus musculus [9],Dose-dependent effect
same,Activity,Mus musculus [32],Active
CCCCc1cccc(C#Cc2cccc(C#N)c2)n1,IC50,[17],700 nM
same,Ki,[10],45 nM

# From ChEMBL document CHEMBL2086345, “Metabotropic glutamate receptor 5 negative allosteric modulators as novel tools for in vivo investigation” (ACS Med Chem Lett, 2012)
